Assay results reported in ChEMBL document CHEMBL1955834, “Disparate SAR data of griseofulvin analogues for the dermatophytes Trichophyton mentagrophytes, T. rubrum, and MDA-MB-231 cancer cells” (J Med Chem, 2012).
pIC50: −log10 of the molar value. Calls of active or inactive are those of the source. The rule behind the calls is not given here.

Tests used:
MDA-MB-231 [1] = experiment: Cytotoxicity against human MDA-MB-231 cells assessed as cell viability after 48 hrs by MTT assay; assay type: functional, cell-based; conditions: MDA-MB-231, 48 h
Outline: (§1)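 MDA-MB-231 cells were grown in L-15 with 10% FCS at 37 °C and seeded at (2-3) × 10^4 per well. Exposure was 24 and/or 48 h, then MTT for at least 4 h, with absorbance read at 570/630 nm. Each condition had at least 3 replicates, reported as mean ± SD of a representative experiment repeated at least three times.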

[2] = tested on: Trichophyton mentagrophytes; experiment: Antifungal activity against Trichophyton mentagrophytes IBT 2724 at 50 uM after 7 days by micro broth dilution method; assay type: functional; conditions: for inhibition at 50 µM: IBT 2724, 168 h
Outline: (§2)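 T. mentagrophytes IBT2724 was tested by broth microdilution using an 8-fold dilution series of 10 concentrations from 50 μM down to 0.4 μM, with 1% DMSO. The inoculum was prepared per CLSI M38-A2, adjusted to OD530 0.90–1.5 and diluted 50-fold in RPMI/MOPS at pH 7.00. Plates ran 7 days at 37 °C with an OD read-out. IC50 came from a variable-slope sigmoidal fit.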

Trichophyton rubrum [3] = experiment: Antifungal activity against Trichophyton rubrum IBT 29284 at 50 uM after 7 days by micro broth dilution method; assay type: functional; conditions: for inhibition at 50 µM: IBT 29284, 168 h
Outline: (§3)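 T. rubrum IBT29284 was tested by broth microdilution using a 4-fold dilution series of 10 concentrations from 50 μM down to 0.2 μM, with 1% DMSO. The inoculum followed CLSI M38-A2, set to OD530 0.90–1.5 and diluted 50-fold in RPMI/MOPS at pH 7.00. Incubation was 7 days at 37 °C, read by OD. IC50 came from a variable-slope sigmoidal fit.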

[4] = tested on: Trichophyton mentagrophytes; experiment: Antifungal activity against Trichophyton mentagrophytes IBT 2724 after 7 days by micro broth dilution method; assay type: functional, organism-based; conditions: IBT 2724, 168 h; outline: as §2
Trichophyton rubrum [5] = experiment: Antifungal activity against Trichophyton rubrum IBT 29284 after 7 days by micro broth dilution method; assay type: functional, organism-based; conditions: IBT 29284, 168 h; outline: as §3
MDA-MB-231 [6] = experiment: Cytotoxicity against human MDA-MB-231 cells assessed as cell viability at 50 uM after 48 hrs by MTT assay; assay type: functional; conditions: for inhibition at 50 µM: MDA-MB-231, 48 h; outline: as §1
SCC114 = experiment: Cytotoxicity against human SCC114 cells by phenotype-based spindle multipolarity assay; assay type: functional, cell-based
[7] = Drug degradation in phosphate buffered saline at pH 7.4 assessed as compound hydrolysis after 48 hrs; assay type: physicochemical; conditions: read-out: Drug degradation
Outline: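 Oximes were held in PBS at pH 7.4 for 48 h, and hydrolysis to the parent ketones was monitored.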

| Compound | pIC50 [4] | pIC50 (Trichophyton rubrum [5]) | pIC50 (MDA-MB-231 [1]) | inhibition (Trichophyton rubrum [3]) | other results |
| --- | --- | --- | --- | --- | --- |
| COc1cc(OC)c2c(c1Cl)O[C@]1(C2=O)C(OCc2ccncc2)=CC(=O)C[C@H]1C |  |  | 4.72 |  | inhibition at 50 µM [2]: < 50%; inhibition at 50 µM (Trichophyton rubrum [3]): < 50% |
| COC1=CC(=O)C[C@@H](C)[C@]12Oc1c(Cl)c(OC)cc(OCc3cccc4ccccc34)c1C2=O |  |  | 4.77 | inactive | inhibition [2]: inactive |
| COc1cc(OC)c2c(c1Cl)O[C@@]1(C(=O)C=C(Cl)C[C@H]1C)C2=O |  |  | 6.00 | inactive | inhibition [2]: inactive |
| COC1=CC(=O)C[C@@H](C)[C@]12Oc1c(Cl)c(OC)c([N+](=O)[O-])c(OC)c1C2=O |  |  |  | inactive | inhibition [2]: inactive; inhibition (MDA-MB-231 [6]): inactive |
| COC1=CC(=O)[C@@]2(Oc3c(Cl)c(OC)cc(OC)c3C2=O)[C@H](C)C1 |  |  |  | inactive | inhibition (SCC114): inactive; inhibition [2]: inactive; inhibition (MDA-MB-231 [6]): inactive |
| COC1=CC(=O)C[C@@H](C)[C@]12Oc1c(Cl)c(OC)c(N)c(OC)c1C2=O |  |  |  | inactive | inhibition [2]: inactive; inhibition (MDA-MB-231 [6]): inactive |
| COc1cc(OC)c2c(c1Cl)O[C@@]1(C(=O)C=C(OC(C)C)C[C@H]1C)C2=O |  |  | 4.32 | inactive | inhibition (SCC114): inactive; inhibition at 50 µM [2]: < 50% |
| COc1cc(OC)c2c(c1Cl)O[C@]1(C2=O)C(=O)C(C)(C)C(=O)C[C@H]1C |  |  |  | inactive | inhibition [2]: inactive; inhibition (MDA-MB-231 [6]): inactive |
| COc1cc(OC)c2c(c1Cl)O[C@@]1(C(=O)C=C(OCC3CC3)C[C@H]1C)C2=O |  |  | 4.28 | inactive | inhibition (SCC114): inactive; inhibition at 50 µM [2]: < 50% |
| COc1cc(OC)c2c(c1Cl)O[C@]1(C2=O)C(Cl)=CC(=O)C[C@H]1C |  |  | 5.49 |  | inhibition at 50 µM [2]: < 50%; inhibition at 50 µM (Trichophyton rubrum [3]): < 50% |
| COc1cc(OC)c2c(c1Cl)O[C@@]1(C(=O)C=C(OCc3ccccc3)C[C@H]1C)C2=O |  |  |  | inactive | inhibition (SCC114): inactive; inhibition at 50 µM [2]: < 50%; inhibition at 50 µM (MDA-MB-231 [6]): < 50% |
| CCOC1=CC(=O)[C@@]2(Oc3c(Cl)c(OC)cc(OC)c3C2=O)[C@H](C)C1 |  |  |  | inactive | inhibition (SCC114): inactive; inhibition at 50 µM [2]: < 50%; inhibition at 50 µM (MDA-MB-231 [6]): < 50% |
| CCCOC1=CC(=O)[C@@]2(Oc3c(Cl)c(OC)cc(OC)c3C2=O)[C@H](C)C1 |  |  | 4.37 | inactive | inhibition (SCC114): inactive; inhibition at 50 µM [2]: < 50% |
| COc1cccc(COC2=CC(=O)[C@@]3(Oc4c(Cl)c(OC)cc(OC)c4C3=O)[C@H](C)C2)c1 |  |  | 4.60 | inactive | inhibition at 50 µM [2]: < 50% |
| COC1=CC(=O)C[C@@H](C)[C@]12Oc1c(Cl)c(O)cc(OC)c1C2=O |  |  |  | inactive | inhibition [2]: inactive; inhibition at 50 µM (MDA-MB-231 [6]): < 50% |
| COc1cc(OC)c2c(c1Cl)O[C@]1(C(=O)CC(=O)C[C@@H]1C)C2=O (relative stereo) |  |  |  | inactive | inhibition at 50 µM [2]: < 50%; inhibition (MDA-MB-231 [6]): inactive |
| COc1ccc(COC2=CC(=O)C[C@@H](C)[C@]23Oc2c(Cl)c(OC)cc(OC)c2C3=O)cc1 |  |  |  | inactive | inhibition [2]: inactive; inhibition at 50 µM (MDA-MB-231 [6]): < 50% |
| COC1=CC(=O)C[C@@H](C)[C@]12Oc1c(Cl)c(OC)cc(O)c1C2=O |  |  |  | inactive | inhibition at 50 µM [2]: < 50%; inhibition (MDA-MB-231 [6]): inactive |
| COc1cc(OC)c2c(c1Cl)O[C@]1(C2=O)C(OCC23CC4CC(CC(C4)C2)C3)=CC(=O)C[C@H]1C |  |  | 5.33 | inactive | inhibition [2]: inactive |
| COc1cc(OC)c2c(c1Cl)O[C@]1(C2=O)C(OCc2ccc(-c3ccccc3)cc2)=CC(=O)C[C@H]1C |  |  | 5.24 | inactive | inhibition [2]: inactive |
| COc1cc(O)c(Cl)c2c1C(=O)[C@@]1(O2)C(=O)C=C(O)C[C@H]1C |  |  |  | inactive | inhibition [2]: inactive; inhibition (MDA-MB-231 [6]): inactive |
| COc1cc(OC)c2c(c1Cl)O[C@@]1(C(=O)C=C(OC3CCCC3)C[C@H]1C)C2=O |  |  | 4.57 | inactive | inhibition (SCC114): inactive; inhibition at 50 µM [2]: < 50% |
| COc1cc(OC)c2c(c1Cl)O[C@]1(C2=O)C(OCc2cccc3ccccc23)=C/C(=N\O)C[C@H]1C |  |  | 5.08 | inactive | degraded at 48 h [7]: < 5%; inhibition [2]: inactive |
| COC1=C(I)C(=O)C[C@@H](C)[C@]12Oc1c(Cl)c(OC)cc(OC)c1C2=O |  |  | 4.66 | inactive | inhibition at 50 µM [2]: < 50% |

Second part, led by results:

| pIC50 [4] | pIC50 (Trichophyton rubrum [5]) | Compound | pIC50 (MDA-MB-231 [1]) | inhibition (Trichophyton rubrum [3]) | other results |
| --- | --- | --- | --- | --- | --- |
| 6.62 | 6.00 | COc1cc(OC)c2c(c1Cl)O[C@]1(C2=O)C(OCc2ccc(C)cc2)=CC(=O)C[C@H]1C | 5.74 |  |  |
| 6.54 | 5.70 | CCOc1cc(OC)c(Cl)c2c1C(=O)[C@@]1(O2)C(OC)=CC(=O)C[C@H]1C |  |  | inhibition (MDA-MB-231 [6]): inactive |
| 7.39 | 6.08 | COc1cc(OC)c2c(c1Cl)O[C@]1(C2=O)C(OCc2ccc(F)cc2)=CC(=O)C[C@H]1C | 5.19 |  |  |
| 6.55 |  | COc1cc(OC)c2c(c1Cl)O[C@]1(C2=O)C(OCCc2ccccc2)=CC(=O)C[C@H]1C | 4.77 |  | inhibition at 50 µM (Trichophyton rubrum [3]): < 50% |
| 6.96 | 5.51 | COc1cc(OC)c2c(c1Cl)O[C@]1(C2=O)C(OC(C)C)=CC(=O)C[C@H]1C | 4.96 |  |  |
| 6.15 |  | COc1ccccc1COC1=CC(=O)C[C@@H](C)[C@]12Oc1c(Cl)c(OC)cc(OC)c1C2=O | 4.96 |  | inhibition at 50 µM (Trichophyton rubrum [3]): < 50% |
| 5.89 |  | COc1cc(OC)c2c(c1Cl)O[C@]1(C2=O)C(OCc2ccccn2)=CC(=O)C[C@H]1C | 4.49 |  | inhibition at 50 µM (Trichophyton rubrum [3]): < 50% |
| 6.60 | 5.59 | COc1cc(OC)c2c(c1Cl)O[C@]1(C2=O)C(OCc2cccc3ccccc23)=CC(=O)C[C@H]1C | 4.89 |  |  |
| 6.85 | 6.02 | COc1cccc(COC2=CC(=O)C[C@@H](C)[C@]23Oc2c(Cl)c(OC)cc(OC)c2C3=O)c1 | 5.09 |  |  |
| 5.96 |  | COc1cc(OC)c2c(c1Cl)O[C@]1(C2=O)C(OCc2ccccc2)=C(I)C(=O)C[C@H]1C |  | inactive | inhibition at 50 µM (MDA-MB-231 [6]): < 50% |
| 7.24 | 5.89 | COc1cc(OC)c2c(c1Cl)O[C@]1(C2=O)C(SCc2ccccc2)=CC(=O)C[C@H]1C | 5.33 |  |  |
| 6.77 |  | CCCCCOc1cc(OC)c(Cl)c2c1C(=O)[C@@]1(O2)C(OC)=CC(=O)C[C@H]1C |  |  | inhibition at 50 µM (Trichophyton rubrum [3]): < 50%; inhibition at 50 µM (MDA-MB-231 [6]): < 50% |
| 5.52 |  | COc1cc(OC)c2c(c1Cl)O[C@@]1(C2=O)[C@H](C)C[C@H](O)C[C@@H]1OC |  |  | inhibition at 50 µM (Trichophyton rubrum [3]): < 50%; inhibition (MDA-MB-231 [6]): inactive |
| 5.80 | 5.21 | COc1cc(OC)c2c(c1Cl)O[C@]1(C2=O)C(Oc2ccccc2)=CC(=O)C[C@H]1C | 5.14 |  |  |
| 5.77 |  | COc1cc(OC)c2c(c1Cl)O[C@]1(C2=O)C(OCc2ccc(CO)cc2)=CC(=O)C[C@H]1C | 5.55 |  | inhibition at 50 µM (Trichophyton rubrum [3]): < 50% |
| 6.60 |  | COC1=CC(=O)C[C@@H](C)[C@]12Oc1c(Cl)c(OC)cc(OCc3ccccc3)c1C2=O | 4.70 | inactive | inhibition (SCC114): inactive |
| 7.21 | 5.89 | CCOc1cc(OC)c2c(c1Cl)O[C@]1(C2=O)C(OC)=CC(=O)C[C@H]1C | 4.44 |  |  |
| 6.64 | 5.80 | CCCOC1=C(I)C(=O)C[C@@H](C)[C@]12Oc1c(Cl)c(OC)cc(OC)c1C2=O | 5.10 |  |  |
| 6.59 | 5.96 | COc1cc(OC)c2c(c1Cl)O[C@]1(C2=O)C(OCc2ccccc2)=CC(=O)C[C@H]1C | 5.68 |  |  |
| 6.46 |  | COc1cc(OC)c2c(c1Cl)O[C@]1(C2=O)C(OCc2cccnc2)=CC(=O)C[C@H]1C | 5.00 |  | inhibition at 50 µM (Trichophyton rubrum [3]): < 50% |
| 6.62 | 5.60 | COc1cc(OC)c2c(c1Cl)O[C@]1(C2=O)C(OC2CCCC2)=CC(=O)C[C@H]1C | 5.49 |  |  |
| 6.60 | 6.16 | CCOC1=CC(=O)C[C@@H](C)[C@]12Oc1c(Cl)c(OC)cc(OC)c1C2=O | 4.89 |  |  |
| 6.82 | 5.82 | COc1cc(OC)c2c(c1Cl)O[C@]1(C2=O)C(OCc2ccc(C(F)(F)F)cc2)=CC(=O)C[C@H]1C | 5.15 |  |  |
| 7.22 | 5.82 | COc1cc(OC)c2c(c1Cl)O[C@]1(C2=O)C(OCC2CC2)=CC(=O)C[C@H]1C | 5.03 |  |  |
